Measured values as given in ChEMBL document CHEMBL1148703, “Synthesis and antiviral evaluation of 6-(alkyl-heteroaryl)furo[2,3-d]pyrimidin-2(3H)-one nucleosides and analogues with ethynyl, ethenyl, and ethyl spacers at C6 of the furopyrimidine core” (J Med Chem, 2007).

Experiments:
Thymidine kinase = molecular target: T1, Thymidine kinase (Varicella-zoster virus (strain Dumas) (HHV-3) (Human herpesvirus 3), UniProt P09250); test: Inhibition of VZV thymidine kinase; design: species or system Human alphaherpesvirus 3
T1 sequence (P09250 whole entry): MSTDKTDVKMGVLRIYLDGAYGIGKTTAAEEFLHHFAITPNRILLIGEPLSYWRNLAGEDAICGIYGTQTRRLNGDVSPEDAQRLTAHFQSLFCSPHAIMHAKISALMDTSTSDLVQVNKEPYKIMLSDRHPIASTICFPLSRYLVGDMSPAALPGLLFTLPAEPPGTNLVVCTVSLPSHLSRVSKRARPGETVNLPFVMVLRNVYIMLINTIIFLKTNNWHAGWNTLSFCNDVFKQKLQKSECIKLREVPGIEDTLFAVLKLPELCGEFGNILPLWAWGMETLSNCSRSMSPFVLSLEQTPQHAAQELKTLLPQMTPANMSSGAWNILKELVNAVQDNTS
Summary of the method: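 VZV TK enzyme assay in 50 mM Tris-HCl pH 8.0 with 2.5 mM MgCl2, 10 mM DTT, 2.5 mM ATP, 10 mM NaF, 1.0 mg/mL BSA and 1 µM [CH3-3H]dThd (0.1 µCi). Run 30 min at 37 °C, spotted on DE-81 discs, washed, radioactivity counted.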

Human alphaherpesvirus 3 [1] = test: Antiviral activity against TK+ VZV YS in HEL cells assessed as reduction of virus plaque formation after 5 days; format: functional, organism-based; conditions: Human alphaherpesvirus 3, YS, 120 h
Human alphaherpesvirus 3 [2] = test: Antiviral activity against TK+ VZV OKA in HEL cells assessed as reduction of virus plaque formation after 5 days; format: functional, organism-based; conditions: Human alphaherpesvirus 3, OKA, 120 h
Human alphaherpesvirus 3 [3] = test: Antiviral activity against thymidine kinase deficient VZV 07/1 in HEL cells assessed as reduction of virus plaque formation after 5 days; format: functional, organism-based; conditions: Human alphaherpesvirus 3, 07/1, HEL, 120 h
Human alphaherpesvirus 3 [4] = test: Antiviral activity against thymidine kinase deficient VZV YS/R in HEL cells assessed as reduction of virus plaque formation after 5 days; format: functional, organism-based; conditions: Human alphaherpesvirus 3, YS/R, 120 h
Human betaherpesvirus 5 [5] = test: Antiviral activity against HCMV AD169 in HEL cells assessed as reduction of virus plaque formation after 7 days; format: functional, organism-based; conditions: Human betaherpesvirus 5, AD169, HEL, 168 h
Summary of the method: (§1)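 Confluent HEL fibroblasts were infected with HCMV at 100 pfu per well. After 2 h the residual virus was removed and medium with a range of compound concentrations was added (duplicate). Cells were incubated 7 days at 37 °C, then fixed with ethanol and stained with Giemsa. Virus-induced cytopathicity was scored microscopically, and EC50 was read from graphic plots of % cytopathicity versus concentration.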

Human betaherpesvirus 5 [6] = test: Antiviral activity against HCMV Davis in HEL cells assessed as reduction of virus plaque formation after 7 days; format: functional, organism-based; conditions: Human betaherpesvirus 5, Davis, 168 h; summary of the method: as §1
[7] = Cytotoxicity against HEL cells assessed as alteration in cell morphology after 3 days; format: cell-based; conditions: human
[8] = Cytotoxicity against HEL cells after 3 days; format: cell-based; conditions: human
Summary of the method: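 HEL cells were seeded at 5 × 10^3 cells/well and allowed to grow for 24 h. Medium containing graded compound concentrations was then added, followed by 3 days at 37 °C. Cell number was counted with a Coulter counter.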

Structure (SMILES) | IC50 (Thymidine kinase) [µM] | EC50 (Human alphaherpesvirus 3 [1]) [µM] | EC50 (Human alphaherpesvirus 3 [2]) [µM] | EC50 (Human alphaherpesvirus 3 [3]) [µM] | EC50 (Human alphaherpesvirus 3 [4]) [µM] | EC50 (Human betaherpesvirus 5 [5]) [µM] | EC50 (Human betaherpesvirus 5 [6]) [µM] | MCC at 72 h [7] [µM] | CC50 at 72 h [8] [µM]
CCCCCCCCCCc1cc2cn([C@H]3C[C@H](O)[C@@H](CO)O3)c(=O)nc2o1 | ≥ 500 | 0.066 | 0.094 | > 51 | > 51 | > 130 | 64 | ≥ 130 | > 510
O=c1nc2oc(C#Cc3ccccc3)cc2cn1[C@H]1C[C@H](O)[C@@H](CO)O1 | 493 | 99 | ≥ 140 | > 140 | > 140 | > 140 | > 140 | > 570 | > 570
CCCCCc1ccc(CCc2cc3cn([C@H]4C[C@H](O)[C@@H](CO)O4)c(=O)nc3o2)cc1 | – | – | 18 | > 120 | – | > 120 | > 120 | ≥ 470 | > 470
Nc1nc2c(ncn2COCCO)c(=O)[nH]1 [ACYCLOVIR] | – | – | – | – | – | – | – | > 220 | > 890
CCCCCCCC/C=C/c1cc2cn([C@H]3C[C@H](O)[C@@H](CO)O3)c(=O)nc2o1 | 65 | 0.72 | 1.2 | > 48 | 26 | 22 | 8.4 | ≥ 120 | 230
CCCC#Cc1ccc(-c2cc3cn([C@H]4C[C@H](O)[C@@H](CO)O4)c(=O)nc3o2)cn1 | 2.9 | 0.06 | 0.09 | > 20 | > 20 | > 20 | > 20 | ≥ 100 | > 50
CCCCCc1ccc(-c2cc3cn([C@H]4C[C@H](O)[C@@H](CO)O4)c(=O)nc3o2)nc1 | 4.2 | – | 0.07 | > 100 | > 100 | > 100 | > 100 | > 100 | > 50
CCCCCCc1ccc(-c2cc3cn([C@H]4C[C@H](O)[C@@H](CO)O4)c(=O)nc3o2)cn1 | 30 | 0.09 | 0.14 | > 20 | > 20 | > 20 | > 20 | 100 | > 50
CCCCCCc1cnc(-c2cc3cn([C@H]4C[C@H](O)[C@@H](CO)O4)c(=O)nc3o2)nc1 | 15 | 0.71 | 0.63 | > 100 | > 100 | > 100 | > 100 | > 100 | > 50
CCCCCCCCC#Cc1cc2cn([C@H]3C[C@H](O)[C@@H](CO)O3)c(=O)nc2o1 | 217 | – | – | – | – | – | – | – | –
O=c1[nH]c(=O)n([C@H]2C[C@H](O)[C@@H](CO)O2)cc1/C=C/Br [BRIVUDINE] | – | 0.01 | 0.01 | ≥ 99 | ≥ 130 | – | – | > 150 | > 150
CCCCCc1ccc(C#Cc2cc3cn([C@H]4C[C@H](O)[C@@H](CO)O4)c(=O)nc3o2)cc1 | – | 19 | 17 | 71 | – | 13 | 11 | 470 | 110
O=c1nc2oc(CCc3ccccc3)cc2cn1[C@H]1C[C@H](O)[C@@H](CO)O1 | – | – | 380 | > 560 | – | > 560 | > 560 | > 560 | > 560
CCCCCc1ccc(-c2cc3cn([C@H]4C[C@H](O)[C@@H](CO)O4)c(=O)nc3o2)cn1 | 18 | 0.09 | 0.13 | > 20 | > 20 | > 20 | > 20 | 100 | > 50
Cc1ccc(CCc2cc3cn([C@H]4C[C@H](O)[C@@H](CO)O4)c(=O)nc3o2)cc1 | – | – | > 140 | > 140 | – | > 540 | > 540 | 540 | > 540
Cc1ccc(C#Cc2cc3cn([C@H]4C[C@H](O)[C@@H](CO)O4)c(=O)nc3o2)cc1 | – | 41 | 66 | 36 | – | 510 | > 130 | ≥ 510 | 510
CCCCCc1cnc(-c2cc3cn([C@H]4C[C@H](O)[C@@H](CO)O4)c(=O)nc3o2)nc1 | 24 | 2 | 1.9 | > 100 | > 100 | > 100 | > 100 | > 100 | > 50
CCCCc1ccc(-c2cc3cn([C@H]4C[C@H](O)[C@@H](CO)O4)c(=O)nc3o2)nc1 | 34 | 0.36 | 0.23 | > 100 | > 100 | > 100 | > 100 | > 100 | > 50
CCCCCc1ccc(-c2cc3cn([C@H]4C[C@H](O)[C@@H](CO)O4)c(=O)nc3o2)cc1 [CF1743] | – | – | – | – | – | – | – | > 1.3 | –
CCCc1ccc(C#Cc2cc3cn([C@H]4C[C@H](O)[C@@H](CO)O4)c(=O)nc3o2)cc1 | – | 27 | 41 | > 50 | > 50 | 15 | 8.7 | 87 | > 120
CCCCCCc1ccc(-c2cc3cn([C@H]4C[C@H](O)[C@@H](CO)O4)c(=O)nc3o2)nc1 | 3.7 | 0.045 | 0.06 | > 100 | 70 | > 100 | > 100 | > 100 | > 50
Nc1nc2c(ncn2COC(CO)CO)c(=O)[nH]1 [GANCICLOVIR] | – | 2.3 | – | – | – | – | 8.7 | > 200 | > 200
CCCc1ccc(CCc2cc3cn([C@H]4C[C@H](O)[C@@H](CO)O4)c(=O)nc3o2)cc1 | > 500 | ≥ 50 | > 130 | > 50 | > 130 | > 130 | > 130 | ≥ 130 | > 130
